Active and inactive are the calls of the source. The rule behind the calls is not given here.
How the values were obtained:
SW-620 [1] = experiment: Antitumor activity against human SW620 cells xenografted in Swiss nude mouse assessed as increase in large multinucleated cells at 70 mg/kg/day, sc over 48 hrs by H&E staining method; type: functional, organism-based
How it was run: (§1)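 Male nude mice bearing SW620 tumors (n = 4/group) had 48-h s.c. mini-pump infusion of AZD1152 (70 mg/kg/d) or vehicle. Excised tumor sections were stained with H&E, or immunostained for PhH3 Ser10 with rabbit polyclonal antibody, HRP-polymer detection and hematoxylin counterstain.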

HL-60 [2] = experiment: Antitumor activity against human HL-60 cells xenografted in immunodeficient Swiss athymic mouse assessed as maximum inhibition of tumor volume at 150 mg/kg/day, sc for 48 hrs on days 16 to 18 and measured on day 18 relative to control; type: functional; conditions: HL-60, 72 h, time 3 day
How it was run: (§2)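 Male Swiss athymic nude mice, 8-12 wk; tumor cells (1×10^6-1×10^7, 50:50 Matrigel) implanted s.c. on flank. Randomized (n = 8-11) at 0.2-0.5 cm3. AZD1152 in Tris buffer pH 9, or vehicle (0.3 mol/L Tris), by 48-h s.c. osmotic mini-pump infusion (two 24-h pumps in sequence). Caliper volumes up to 3×/week; growth inhibition from change in control vs treated volume; one-tailed t test.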

SW-620 [3] = experiment: Antitumor activity against human SW620 cells xenografted in Swiss nude mouse assessed as accumulation in proportion of 4N DNA content at 70 mg/kg/day, sc over 48 hrs by flow cytometry analysis relative to control; type: functional
How it was run: (§3)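 Male nude mice with palpable s.c. SW620 tumors (n = 4/group) received AZD1152 (0.5-150 mg/kg/d) or vehicle by constant 48-h s.c. mini-pump infusion. Tumors were then excised, fixed and disaggregated. Flow cytometry with propidium iodide gave DNA content (2N, 4N, >4N), and rabbit anti-PhH3 with fluorescein anti-rabbit IgG gave PhH3-positive cells (%).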

Calu-6 = experiment: Antitumor activity against human Calu-6 cells xenografted in immunodeficient Swiss athymic mouse assessed as inhibition of tumor volume at 150 mg/kg/day, sc for 48 hrs on days 20 to 22 and measured on day 41 relative to control; type: functional; conditions: Calu-6, 528 h, time 22 day; how it was run: as §2
SW-620 [4] = experiment: Antitumor activity against human SW620 cells xenografted in nude athymic rat assessed as larger multinucleated tumor cells at 25 mg/kg/day, iv for 4 consecutive days and measured on 9 day by H&E staining based immunohistochemistry analysis; type: functional, organism-based
How it was run: (§4)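 Nude rats bearing SW620 tumors were dosed i.v. with AZD1152 at 25 mg/kg/d or with vehicle on days 1-4. Subgroups (n = 3) were killed at set days. Tumor and bone marrow sections were H&E-stained and examined histologically.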

SW-620 [5] = experiment: Antitumor activity against human SW620 cells xenografted in nude athymic rat assessed as normal appearance in bone marrow at 25 mg/kg/day, iv for 4 consecutive days and measured on 9 day by H&E staining based immunohistochemistry analysis; type: functional, organism-based; how it was run: as §4
COLO 205 [6] = experiment: Antitumor activity against human COLO 205 cells xenografted in immunodeficient Swiss athymic mouse assessed as inhibition of tumor volume at 150 mg/kg/day, sc for 48 hrs on days 5 to 7 and measured on day 21 relative to control; type: functional; conditions: COLO 205, 408 h, time 17 day; how it was run: as §2
SW-620 [7] = experiment: Antitumor activity against human SW620 cells xenografted in nude athymic rat assessed as atrophy in bone marrow at 25 mg/kg/day, iv for 4 consecutive days and measured on 5 day by H&E staining based immunohistochemistry analysis; type: functional, organism-based; how it was run: as §4
SW-620 [8] = experiment: Antitumor activity against human SW620 cells xenografted in immunodeficient Swiss athymic mouse assessed as maximum inhibition of tumor volume at 150 mg/kg/day, sc for 48 hrs on days 7 to 9 and measured on day 23 relative to control; type: functional; conditions: SW-620, 408 h, time 17 day; how it was run: as §2
SW-620 [9] = experiment: Antitumor activity against human SW620 cells xenografted in Swiss nude mouse assessed as reduction in PhH3 at Ser10 residue at 70 mg/kg/day, sc over 48 hrs by immunohistochemistry analysis; type: functional, organism-based; how it was run: as §1
SW-620 [10] = experiment: Antitumor activity against human SW620 cells xenografted in Swiss nude mouse assessed as accumulation in proportion of 2N DNA content at 70 mg/kg/day, sc over 48 hrs by flow cytometry analysis relative to control; type: functional; how it was run: as §3
A549 = experiment: Antitumor activity against human A549 cells xenografted in immunodeficient Swiss athymic mouse assessed as inhibition of tumor volume at 25 mg/kg/day, sc for 48 hrs on days 13 to 15 and measured on day 29 relative to control; type: functional; conditions: A549, 408 h, time 17 day; how it was run: as §2
SW-620 [11] = experiment: Antitumor activity against human SW620 cells xenografted in Swiss nude mouse assessed as inhibition in PhH3 level at 10 to 150 mg/kg/day, sc measured over 48 hrs by flow cytometry analysis relative to control; type: functional; conditions: dose 10-150 mg/kg/day; how it was run: as §3
SW-620 [12] = experiment: Antitumor activity against human SW620 cells xenografted in nude athymic rat assessed as proportion of polyploid DNA content in tumor cells at 25 mg/kg/day, iv for 1 to 5 consecutive days by flow cytometry analysis relative to control; type: functional; conditions: time 1-5 day
How it was run: (§5)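 Nude rats with SW620 xenografts (0.5-1 cm3) were given vehicle or AZD1152 at 25 mg/kg/d as an i.v. bolus once daily on days 1-4. Subgroups (n = 3) were killed on days 0, 5, 9, 12, 16 and 19. Disaggregated tumors were analyzed by flow cytometry for PhH3 (% of control) and for 4N and >4N DNA (fold over control).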

SW-620 [13] = experiment: Antitumor activity against human SW620 cells xenografted in nude athymic rat assessed as proportion of 4N DNA content in tumor cells at 25 mg/kg/day, iv for 1 to 5 consecutive days by flow cytometry analysis relative to control; type: functional; conditions: time 1-5 day; how it was run: as §5
SW-620 [14] = experiment: Antitumor activity against human SW620 cells xenografted in nude athymic rat assessed as suppression in PhH3 at 25 mg/kg/day, iv for 4 consecutive days and measured during dosing period (days 1 to 4) by flow cytometry analysis relative to control; conditions: time 1 to 4 day
SW-620 [15] = experiment: Antitumor activity against human SW620 cells xenografted in nude athymic rat assessed as most affect in leukocyte population at 25 mg/kg/day, iv for 4 consecutive days by flow cytometric analysis; type: functional, organism-based; conditions: time 4.0 day
HL-60 [16] = experiment: Antitumor activity against human HL-60 cells xenografted in immunodeficient Swiss athymic mouse assessed as inhibition of tumor volume at 150 mg/kg/day, sc for 48 hrs on days 16 to 18 and measured on day 35 relative to control; type: functional; conditions: HL-60, 480 h, time 20 day; how it was run: as §2
COLO 205 [17] = experiment: Antitumor activity against human COLO 205 cells xenografted in immunodeficient Swiss athymic mouse assessed as maximum inhibition of tumor volume at 150 mg/kg/day, sc for 48 hrs on days 5 to 7 and measured on day 18 relative to control; type: functional; conditions: COLO 205, 336 h, time 14 day; how it was run: as §2
SW-620 [18] = experiment: Antitumor activity against human SW620 cells xenografted in immunodeficient Swiss athymic mouse assessed as inhibition of tumor volume at 10 mg/kg/day, sc for 48 hrs on days 7 to 9 and measured on day 23 relative to control; type: functional; conditions: SW-620, 408 h, time 17 day; how it was run: as §2

Q: For `CCN(CCCOc1ccc2c(Nc3cc(CC(=O)Nc4cccc(F)c4)[nH]n3)ncnc2c1)CCOP(=O)(O)O` [BARASERTIB], which Activity (SW-620 [1]) is on record?
A: Its Activity is “Active”.

Q: And the inhibition in vivo at 150 mg/kg/day (HL-60 [2])?
A: The inhibition in vivo at 150 mg/kg/day was > 100%.

Q: And the Activity (SW-620 [3])?
A: Its Activity is 56%.

Q: And the inhibition in vivo at 150 mg/kg/day (Calu-6)?
A: Its inhibition in vivo at 150 mg/kg/day is 55%.

Q: And the Activity (SW-620 [4])?
A: Its Activity is “Active”.

Q: And the Activity (SW-620 [5])?
A: Its Activity is “inactive”.

Q: What about the inhibition in vivo at 150 mg/kg/day (COLO 205 [6]) of the same molecule?
A: The inhibition in vivo at 150 mg/kg/day was 94%.

Q: And the Activity (SW-620 [7])?
A: The Activity was “Active”.

Q: And the inhibition in vivo at 150 mg/kg/day (SW-620 [8])?
A: Its inhibition in vivo at 150 mg/kg/day is 87%.

Q: What about the Activity (SW-620 [9]) of the same molecule?
A: Its Activity is “Active”.

Q: And the Activity (SW-620 [10])?
A: Its Activity is 35%.

Q: What about the inhibition in vivo at 25 mg/kg/day (A549) of the same molecule?
A: Its inhibition in vivo at 25 mg/kg/day is 36%.

Q: What about the “inhibition (INH)” value (SW-620 [11]) of the same molecule?
A: The value was 77%.

Q: And the Activity (SW-620 [12])?
A: Its Activity is 67%.

Q: And the Activity (SW-620 [13])?
A: Its Activity is 60%.

Q: And the Activity (SW-620 [14])?
A: Its Activity is ~40%.

Q: And the Activity (SW-620 [15])?
A: The Activity was “Active”.

Q: And the inhibition in vivo at 150 mg/kg/day (HL-60 [16])?
A: Its inhibition in vivo at 150 mg/kg/day is > 100%.

Q: What about the inhibition in vivo at 150 mg/kg/day (COLO 205 [17]) of the same molecule?
A: The inhibition in vivo at 150 mg/kg/day was > 100%.

Q: What about the inhibition in vivo at 10 mg/kg/day (SW-620 [18]) of the same molecule?
A: The inhibition in vivo at 10 mg/kg/day was 28%.

Reference: ChEMBL document CHEMBL5715941, “AZD1152, a selective inhibitor of Aurora B kinase, inhibits human tumor xenograft growth by inducing apoptosis” (Clin Cancer Res, 2007)
